Assay results as given in ChEMBL document CHEMBL1148265, “Synthesis and biological activity of N-aryl-2-aminothiazoles: potent pan inhibitors of cyclin-dependent kinases” (Bioorg Med Chem Lett, 2004).

test system: A2780; assay: Cytotoxic effect on human ovarian (A2780) cancer cell line; assay type: functional, cell-based

Row | Compound | IC50
1 | CC(C)(CO)CNCc1ccc(Nc2ncc(SCc3ncc(C(C)(C)C)o3)s2)nc1 | 3 nM
2 | CC(C)(C)c1cnc(CSc2cnc(Nc3ccccn3)s2)o1 | 10 nM
3 | CC(C)(C)c1cnc(CSc2cnc(Nc3ccccc3)s2)o1 | 140 nM
4 | CC(C)(C)c1cnc(CSc2cnc(Nc3cccnc3)s2)o1 | 50 nM
5 | CC(C)(C)c1cnc(CSc2cnc(Nc3ccc(S(=O)(=O)NCCO)cc3)s2)o1 | 69 nM
6 | CC(C)(C)c1cnc(CSc2cnc(NC(=O)Cc3cccnc3)s2)o1 | 240 nM

target: Cyclin-dependent kinase 1/cyclin B (Homo sapiens, UniProt P06493); assay: Inhibition of cyclin-dependent kinase 1-cyclin B; assay type: protein-complex assay
Method in brief: (§1)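 Cell-free kinase assay with the CDK/cyclin complex as enzyme. Read-out is phosphorylation of RB protein as substrate. IC50 values were reported.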

Row | Compound | IC50
7 | CC(C)(CO)CNCc1ccc(Nc2ncc(SCc3ncc(C(C)(C)C)o3)s2)nc1 | 18 nM
8 | CC(C)(C)c1cnc(CSc2cnc(Nc3ccccc3)s2)o1 | 12 nM
9 | CC(C)(C)c1cnc(CSc2cnc(Nc3ccc(S(=O)(=O)NCCO)cc3)s2)o1 | 10 nM
10 | CC(C)(C)c1cnc(CSc2cnc(NC(=O)Cc3cccnc3)s2)o1 | 80 nM

The remaining lines, values ahead:

Row | IC50 | Compound
11 | 4 nM | CC(C)(C)c1cnc(CSc2cnc(Nc3ccccn3)s2)o1
12 | 10 nM | CC(C)(C)c1cnc(CSc2cnc(Nc3cccnc3)s2)o1

target: Cyclin-dependent kinase 2/cyclin E (Homo sapiens, UniProt P24941); assay: Inhibition of Cyclin-dependent kinase 2-cyclin E; assay type: protein-complex assay; method in brief: as §1

Row | Compound | IC50
13 | CC(C)(CO)CNCc1ccc(Nc2ncc(SCc3ncc(C(C)(C)C)o3)s2)nc1 | 3 nM
14 | CC(C)(C)c1cnc(CSc2cnc(Nc3ccccc3)s2)o1 | 4 nM
15 | CC(C)(C)c1cnc(CSc2cnc(Nc3ccc(S(=O)(=O)NCCO)cc3)s2)o1 | 2 nM
16 | CC(C)(C)c1cnc(CSc2cnc(NC(=O)Cc3cccnc3)s2)o1 | 5 nM

Further lines, results first:

Row | IC50 | Compound
17 | 2 nM | CC(C)(C)c1cnc(CSc2cnc(Nc3ccccn3)s2)o1
18 | 3 nM | CC(C)(C)c1cnc(CSc2cnc(Nc3cccnc3)s2)o1

target: Cyclin-dependent kinase 4/cyclin D (Homo sapiens, UniProt P11802); assay: Inhibition of Cyclin-dependent kinase 4-cyclin D; assay type: protein-complex assay; method in brief: as §1

Row | Compound | IC50
19 | CC(C)(CO)CNCc1ccc(Nc2ncc(SCc3ncc(C(C)(C)C)o3)s2)nc1 | 26 nM
20 | CC(C)(C)c1cnc(CSc2cnc(Nc3ccccc3)s2)o1 | 78 nM
21 | CC(C)(C)c1cnc(CSc2cnc(Nc3ccc(S(=O)(=O)NCCO)cc3)s2)o1 | 233 nM
22 | CC(C)(C)c1cnc(CSc2cnc(NC(=O)Cc3cccnc3)s2)o1 | 1090 nM

Next, values leading:

Row | IC50 | Compound
23 | 9 nM | CC(C)(C)c1cnc(CSc2cnc(Nc3ccccn3)s2)o1
24 | 130 nM | CC(C)(C)c1cnc(CSc2cnc(Nc3cccnc3)s2)o1

test system: Mus musculus; assay: In vivo anticancer activity of compound was determined as increase in survival time of treated groups versus untreated control against P388 murine leukemia in mice at 90 mg/kg; assay type: functional
Method in brief: (§2)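 P388 murine leukemia cells implanted ip into immunocompetent mice. Drug given ip right after implantation, then once daily for 7 days (qdx7). Efficacy read as increase in lifespan, reported as the ratio of lifespan of the treated group (T) to the control group (C) (%T/C).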

Row | Compound | T/C
25 | CC(C)(C)c1cnc(CSc2cnc(Nc3ccc(S(=O)(=O)NCCO)cc3)s2)o1 | 180%

test system: Mus musculus; assay: In vivo anticancer activity of compound was determined as increase in survival time of treated groups versus untreated control against P388 murine leukemia in mice at 4 mg/kg; assay type: functional; method in brief: as §2

Row | Compound | T/C
26 | CC(C)(CO)CNCc1ccc(Nc2ncc(SCc3ncc(C(C)(C)C)o3)s2)nc1 | 156%

organism: Mus musculus; assay: Compound was tested binding to mouse serum; assay type: functional
Method in brief: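 Free versus bound fraction measured by equilibrium dialysis against mouse serum.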

Row | Compound | Binding
27 | CC(C)(CO)CNCc1ccc(Nc2ncc(SCc3ncc(C(C)(C)C)o3)s2)nc1 | 90%
28 | CC(C)(C)c1cnc(CSc2cnc(Nc3ccc(S(=O)(=O)NCCO)cc3)s2)o1 | 97%
